We go through 5 compounds from publication PMC8245858 (Acta Pharmaceutica Sinica. B, 2021).

In one series the test system is MGC-803 xenograft. Kind of series: Gastric cancer cell line-derived xenograft. The series is classed as in vivo, nude mice. Particulars: for pathologic examination of heart, liver, spleen, lung and kidney: compared with the saline group, end of treatment. Put shortly: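 Male nude mice (6–8 weeks) get MGC-803 cells subcutaneously in the right flank. Body weight recorded every two days. After final dose, liver, kidney, lung, heart and spleen taken for histopathology.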

Series [1] can be described thus: Caco-2 permeability assay. Particulars: human; for efflux ratio: Caco-2; for Papp: Mean ± RSD, n = 2. The format is in vitro ADME, human. On the technique in general: Caco-2 cells form a polarised layer with tight junctions and transporters.
The test system of series [2] is gastric cancer cell lines MGC-803, HGC-27, SGC-7901, MKN-45, AGS and BGC-823. Kind of series: Cell proliferation by sulforhodamine B. The series is classed as cell-based, human. Particulars: 72 h. In short, it runs like this:
(§1)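 SRB assay after 72 h exposure. OD read at compound addition (ODstart) is subtracted: relative growth = (ODtreated − ODstart)/(ODcontrol − ODstart); inhibitory rate (%) = (ODcontrol − ODtreated)/(ODcontrol − ODstart) × 100. GI50 obtained per cell line. Mean ± SD (n = 3), three independent experiments, biological duplicates.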

For a further series, the system named is GES1. As to the kind of experiment: Cell proliferation by SRB assay, gastric epithelial cell line. Conditions: 72 h. The format is cell-based, human. In short, it runs like this:
as §1

The subject of series [3] is GPX4. As to the kind of experiment: qRT-PCR of GPX4 mRNA. The series is classed as cell-based, human. Particulars: MGC-803 and MKN-45 cells, 24 h.
A short description of series [4]: Pharmacokinetic parameters in rats. The format is in vivo. Conditions: male, SD, rat, plasma, iv, 20 mg/kg. In short, it runs like this:
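Study run by a contract laboratory in male SD rats, n = 3. Parameters taken from mean plasma concentration–time curves.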

Series [5] relates to MGC-803 cells. As to the kind of experiment: Intracellular ROS, DCFH-DA staining, flow cytometry. The format is cell-based, human. Particulars: 24 h. Put shortly: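 MGC-803 cells exposed to test compound with or without N-acetylcysteine for 24 h, stained with DCFH-DA and analysed by flow cytometry. Groups compared by two-way ANOVA.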
In general terms: Flow cytometry measures light scatter and fluorescence of single cells or particles in a stream.

The nature of series [6]: Metabolic stability in human liver microsomes. The format is in vitro ADME. (In general: Liver microsomes are vesicles of endoplasmic reticulum, rich in cytochrome P450 enzymes.)
Series [7] can be described thus: Metabolic stability in monkey liver microsomes. The series is classed as in vitro ADME.
A short description of series [8]: Metabolic stability in rat liver microsomes. The format is in vitro ADME.
Series [9] can be described thus: Metabolic stability in dog liver microsomes. The format is in vitro ADME.
The subject of series [10] is MGC-803 and MKN-45 cells. As to the kind of experiment: Lipid peroxidation using C11-BODIPY581/591. The series is classed as cell-based, human. Particulars: 6 h. In short, it runs like this: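 After 6 h exposure in 6-well plates, cells are collected and resuspended in PBS with 2 μmol/L C11-BODIPY581/591 for 30 min at 37 °C, then read by flow cytometry. For MGC-803: three independent experiments with biological duplicates, one-way ANOVA.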

Another series has as its system SLC7A11. Kind of series: qRT-PCR of SLC7A11 mRNA. The series is classed as cell-based, human. Conditions: MGC-803 and MKN-45 cells, 24 h.
The subject of a further series is Caco-2 monolayer. Kind of series: Caco-2 permeability assay. The series is classed as in vitro ADME, human. Particulars: from A to B.
Series [11] relates to MGC-803 cells. As to the kind of experiment: Cell cycle, PI staining and flow cytometry. The format is cell-based, human. Conditions: MGC-803, 48 h. Put shortly: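 MGC-803 cells exposed to test compound for 48 h, stained with PI and analysed by flow cytometry with quantification. Mean ± SD (n = 3) from three independent experiments with biological duplicates.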
Series [12] deals with GPX4. As to the kind of experiment: GPX4 expression in PDX tumor tissues by IHC. The format is in vivo, NOD-SCID mice. Conditions: sensitive PDX models PDX-01, PDX-02 and PDX-03, end of treatment.
The nature of series [13]: Metabolic stability in mouse liver microsomes. The format is in vitro ADME.
Series [14] deals with MGC-803 and MKN-45 cells. Kind of series: Intracellular ferrous iron. Particulars: 24 h. The format is cell-based, human. Put shortly:
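Cells in 60-mm dishes exposed to test compound for 24 h, alone or with 3-MA. Cells are then collected and homogenised in iron assay buffer, and ferrous iron is measured with a commercial iron assay kit per the maker's protocol. Mean ± SD (n = 3), three independent experiments, biological duplicates.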

[15] abbreviates: Caco-2, Papp (A‒B), direction A‒B.
[16] abbreviates: Caco-2, Papp (B‒A), direction B‒A.

Usually efflux ratio stands for a quotient of directional permeabilities that is used to spot active efflux. Broadly, the Papp is a coefficient for how fast a substance crosses the barrier. One may read the GI50 as the concentration giving 50% growth inhibition. Broadly, the AUC(0-inf) is total exposure, with the tail of the curve extrapolated. A word on the AUC(0-t): it is exposure summed from dosing to a finite time, without extrapolation to infinity. The term Cmax denotes the highest concentration seen after dosing. As a reminder, the MRT last is a mean duration of stay, worked out from the concentration-time curve. For orientation: Vd means a proportionality between amount in the body and measured concentration, not a real space. In general, half-life refers to the time needed for the level to fall by half in the phase considered. One may read the microsomal CLint as the capacity of the preparation to metabolise the compound, expressed as a volume cleared per time.

Molecules are shown by their SMILES.

Take `O=c1[nH]cc(F)c(=O)[nH]1` [Compound 5-FU, 5-fluorouracil, reference compound]: in the series on MGC-803 xenograft, the “pathologic examination of heart, liver, spleen, lung and kidney” value was “no observed adverse effects”.

Regarding `C[C@H]1O[C@@H](O[C@H]2[C@@H](O)C[C@H](O[C@H]3[C@@H](O)C[C@H](O[C@H]4CC[C@@]5(C)[C@H](CC[C@@H]6[C@@H]5C[C@@H](O)[C@]5(C)[C@@H](C7=CC(=O)OC7)CC[C@]65O)C4)O[C@@H]3C)O[C@@H]2C)C[C@H](O)[C@@H]1O` [Digoxin], the efflux ratio in series [1] stood at 197. In addition, the Papp was 0.13 ± 0.02 ×10⁻⁶ cm/s in series [1] (setting [15]) and 24.7 ± 0.1 ×10⁻⁶ cm/s in series [1] (setting [16]).

Regarding `CC(C)Oc1ccc(C(=O)Cn2ccnc2)cc1-n1c(CN2CCN(C(=O)COc3ccc(Cl)cc3)CC2)nc2ccccc2c1=O` [IKE, imidazole ketone erastin, reference compound], in [2] (MGC-803 and MKN-45 cells, SRB), the “effect on cell growth, compound alone” value is “no effect”.

Regarding `CC(C)NCC(O)COc1cccc2ccccc12` (centres unmarked) [Propranolol], the efflux ratio in series [1] was determined as 0.7. The Papp in series [1] (setting [15]) turned out to be 28.3 ± 0.43 ×10⁻⁶ cm/s; in [1] (setting [16]) it was 18.5 ± 0.3 ×10⁻⁶ cm/s.

As for `C=C1C(=O)[C@@]23C(C(=O)C[C@@H]1[C@H]2OC(=O)[C@@H](N)C(C)C)[C@]12CCCC(C)(C)C1C[C@H]3OC2=O` (stereo partly drawn) [a2, (6R,6aR,9S,11bS,14R)-4,4-Dimethyl-8-methylene-7,11,12-trioxododecahydro-1H-6,11b-(epoxymethano)-6a,9-methanocyclohepta[a]naphthalen-14-yl valinate], the GI50 in [2] (Homo sapiens) lay within 0.88 to 3.33 µM. Besides, the “GI50 in GES1 relative to gastric cancer cells” value in the series with GES1 is given as “at least five-fold higher”. The “mRNA level of GPX4” value with GPX4 [3] is “dose-dependently reduced”. Besides, in series [4], the AUC(0-inf) was determined as 14800 ± 1330 ng·h/mL, the AUC(0-t) is 14800 ± 1320 ng·h/mL, the concentration peaked (Cmax) at 18300 ± 1420 ng/mL and the MRT last was found to be 92.4 ± 7.8 min. In [4], this compound had a Vd of 7.73 ± 1.46 L/kg and a half-life of 236 ± 28.8 min. Moreover, the “level of ROS” value in the series on MGC-803 cells [5] is “markedly elevated”. In series [6], this compound displayed a half-life at 1 μmol/L of 34.9 min and a microsomal CLint at 1 μmol/L of 99.4 µL/min/mg. Also, in series [7], the half-life at 1 μmol/L is 23.5 min and the microsomal CLint at 1 μmol/L is 148 µL/min/mg. In series [8], this compound showed a half-life at 1 μmol/L of 31.2 min and a microsomal CLint at 1 μmol/L of 111 µL/min/mg. In the series with MGC-803 xenograft (5, 10, 20 mg/kg once a day for 21 days, tail vein injection), the tumor growth result is “dose- and time-dependently inhibited tumor growth”. Besides, the “anti-tumor efficacy compared with 5-FU (15 mg/kg)” value with MGC-803 xenograft (a2 at 10 or 20 mg/kg, once a day for 21 days) was “more potent than that of the positive control drug 5-FU”. The “pathologic examination of heart, liver, spleen, lung and kidney” value with MGC-803 xenograft is “no observed adverse effects”. Moreover, the “effect on mouse body weight” value with MGC-803 xenograft (once a day for 21 days, compared to 5-FU) is recorded as “fewer effect”. Also, in series [9], the half-life at 1 μmol/L worked out at 32.2 min and the microsomal CLint at 1 μmol/L was found to be 108 µL/min/mg. Further, in the series on MGC-803 and MKN-45 cells [10], the “lipid ROS production” value was “dose-dependently elevated”. For the same compound, the “mRNA level of SLC7A11” value in the series on SLC7A11 was “increased”. The efflux ratio in series [1] was determined as 0.2. The compound further came in with a Papp in series [1] (setting [15]) of 16.1 ± 1.01 ×10⁻⁶ cm/s. For the same compound, the Papp in [1] (setting [16]) turned out to be 3.3 ± 0.3 ×10⁻⁶ cm/s. Besides, the “permeability class against the Caco-2 monolayer” value in the series with Caco-2 monolayer is on record as “moderately permeable compound”. The “cell population in the G2/M phase” value in the series on MGC-803 cells [11] was “significantly increased”. In addition, the “expression of GPX4 in tumor tissues” value in the series on GPX4 [12] was “decreased expression of GPX4”. Moreover, in series [13], the half-life at 1 μmol/L was found to be 23.7 min and the microsomal CLint at 1 μmol/L came to 146 µL/min/mg. The ferrous iron accumulation result in the series with MGC-803 and MKN-45 cells [14] is listed as “significantly increased”.
